ChEMBL document CHEMBL4041525, “Newly Designed Quinolinol Inhibitors Mitigate the Effects of Botulinum Neurotoxin A in Enzymatic, Cell-Based, and ex Vivo Assays” (J Med Chem, 2017)
Active and inactive are the calls of the source. The calls are words filed in the database; no cut-off is given here.

Assays:
[1] = biological target: Botulinum neurotoxin type A (Clostridium botulinum) (UniProt P0DPI0); test: Inhibition of BoNT/A light chain mediated proteolysis of CFP and YFP tagged full-length SNAP-25 expressed in BoCells at 25 uM after 20 hrs by fluorescence assay
[2] = biological target: Botulinum neurotoxin type A (Clostridium botulinum) (UniProt P0DPI0); test: Inhibition of BoNT/A induced paralysis in intoxicated CD1 mouse hemidiaphragm muscles assessed as increase in half paralysis time at 20 uM pretreated for 1 hr followed by intoxication
[3] = biological target: T1, Botulinum neurotoxin type A (Clostridium botulinum, UniProt P0DPI0); test: Inhibition of protease activity of recombinant Clostridium botulinum BoNT/A light chain (425 amino acids) using SNAP-25 as substrate preincubated for 20 followed by substrate addition measured for 25 mins by FRET analysis
In short: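 Compound (from 50X DMSO stock) preincubated 20 min with recombinant 425-aa BoNT/A LC (56 nM working solution) in 40 mM HEPES, 0.1% Triton X-100, pH 7.4. SNAPtide FRET substrate (6 µM solution) then added and read for 25 min at ex 490/em 523 nm. V0 taken from linear slopes, in duplicate at ≥4 inhibitor dilutions, normalized to DMSO. IC50 from Hill-equation fit.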

[4] = biological target: T1, Botulinum neurotoxin type A; test: Uncompetitive inhibition of recombinant Clostridium botulinum BoNT/A light chain (425 amino acids) using SNAP-25 as substrate preincubated for 20 followed by substrate addition measured for 25 mins by Lineweaver-Burk plot analysis
[5] = biological target: Botulinum neurotoxin type A (Clostridium botulinum) (UniProt P0DPI0); conditions: 12.5 uM

Chain of Botulinum neurotoxin type A (Clostridium botulinum) (P0DPI0 2-448 limits assumed): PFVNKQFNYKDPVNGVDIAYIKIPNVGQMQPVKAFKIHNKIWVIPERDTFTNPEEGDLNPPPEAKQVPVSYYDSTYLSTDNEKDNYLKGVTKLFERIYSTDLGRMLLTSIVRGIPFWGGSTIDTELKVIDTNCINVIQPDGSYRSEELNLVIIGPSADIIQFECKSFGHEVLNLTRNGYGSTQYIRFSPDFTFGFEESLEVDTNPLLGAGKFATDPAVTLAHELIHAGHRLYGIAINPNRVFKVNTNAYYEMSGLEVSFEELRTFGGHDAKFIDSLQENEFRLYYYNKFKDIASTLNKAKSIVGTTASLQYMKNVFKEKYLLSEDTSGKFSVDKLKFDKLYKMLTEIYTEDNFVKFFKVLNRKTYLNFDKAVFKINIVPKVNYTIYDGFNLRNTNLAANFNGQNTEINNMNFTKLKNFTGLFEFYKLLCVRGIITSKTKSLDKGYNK
T1 sequence (P0DPI0 2-448 limits assumed): as above

Row | Structure (SMILES) | inhibition [1] | inhibition [2] | IC50 [3] | Ki [4] | inhibition [5]
1 | Oc1c(C(Nc2ccccn2)c2ccccc2)ccc2cccnc12 (stereo not drawn) | inactive | inactive |  |  | 
2 | O=S(=O)(Nc1cccc(Cl)c1)c1ccc(O)c2ncccc12 |  |  | 7.32 µM |  | 
3 | O=S(=O)(c1ccc(O)c2ncccc12)N1CCc2ccc(Cl)cc21 |  |  | 12.8 µM |  | 
4 | CC(=O)NNc1ccc2c(S(=O)(=O)N3CCc4c(Cl)cccc43)ccc(O)c2n1 | inactive | Active | 5.39 µM |  | 
5 | O=S(=O)(c1ccc(O)c2ncccc12)N1CCc2c(Cl)cccc21 | Active | Active | 3.66 µM | 2030 nM | 
6 | NNc1ccc2c(S(=O)(=O)N3CCc4c(Cl)cccc43)ccc(O)c2n1 | inactive | Active | 1.55 µM | 895 nM | 
7 | CN(c1cccc(Cl)c1)S(=O)(=O)c1ccc(O)c2ncccc12 |  |  | 4.28 µM |  | 
8 | CNNc1ccc2c(S(=O)(=O)N3CCc4c(Cl)cccc43)ccc(O)c2n1 | Active | Active | 3.26 µM |  | Active
9 | O=S(=O)(c1ccc(O)c2ncccc12)N1CCCCC1 |  |  | 18.3 µM |  | 
10 | O=S(=O)(Nc1ccccc1)c1ccc(O)c2ncccc12 |  |  | 12.7 µM |  | 
11 | CN(c1ccccc1)S(=O)(=O)c1ccc(O)c2ncccc12 |  |  | 7.19 µM |  | 
12 | CNc1ccc2c(S(=O)(=O)N3CCc4c(Cl)cccc43)ccc(O)c2n1 |  |  | 37.6 µM |  | 
13 | Nc1ccc2c(S(=O)(=O)N3CCc4c(Cl)cccc43)ccc(O)c2n1 | Active | Active | 3.36 µM |  | 
14 | CCNc1ccc2c(S(=O)(=O)N3CCc4c(Cl)cccc43)ccc(O)c2n1 |  |  | 28.6 µM |  | 
